We go through ten compounds from ChEMBL document CHEMBL1146303, “Spirodiketopiperazine-based CCR5 antagonists: Lead optimization from biologically active metabolite” (Bioorg Med Chem Lett, 2007).

SMILES strings stand for the structures. A value given as a limit tells only on which side of the number the result lay.

A short description of data set [1]: Bioavailability in rat. The class given is ADME, organism-based. To be noted: in vivo.
The target of data set [2] is T1, C-C chemokine receptor type 5 (Homo sapiens, UniProt P51681). Nature of the data set: Displacement of [125I]MIP1-alpha from human CCR5 expressed in CHO cells. It counts as cell-based.
T1 sequence (P51681 whole entry): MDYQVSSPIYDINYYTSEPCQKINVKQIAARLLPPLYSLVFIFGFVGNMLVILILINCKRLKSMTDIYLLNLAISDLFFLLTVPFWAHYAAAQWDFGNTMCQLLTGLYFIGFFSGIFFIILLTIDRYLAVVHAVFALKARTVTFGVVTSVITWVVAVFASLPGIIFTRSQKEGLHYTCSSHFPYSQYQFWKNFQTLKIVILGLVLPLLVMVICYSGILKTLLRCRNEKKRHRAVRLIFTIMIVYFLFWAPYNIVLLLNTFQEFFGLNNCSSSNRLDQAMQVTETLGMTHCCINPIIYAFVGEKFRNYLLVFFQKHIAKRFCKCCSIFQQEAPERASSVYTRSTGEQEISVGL
The target in data set [3] is T1, C-C chemokine receptor type 5. Nature of the data set: Antagonist activity at human CCR5 expressed in CHO cells assessed as inhibition of MIP-1-alpha-stimulated calcium mobilization. The class given is functional, cell-based. In short, it runs like this:
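Cells expressing human CCR5 (hCCR5/CHO) were stimulated with MIP-1α, and the rise in intracellular calcium was measured. Potency is reported as an IC50 for inhibition of the calcium response.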

A further data set addresses Cytochrome P450 3A4 (Homo sapiens, UniProt P08684). Nature of the data set: Inhibition of CYP3A4. The class given is ADME.
For data set [4], the system named is Human immunodeficiency virus. Nature of the data set: Antiviral activity against HIV. It counts as functional, organism-based. The following applies: Human immunodeficiency virus 1.
Data set [5] has as its system Human immunodeficiency virus 1. Nature of the data set: Anti-infective activity against HIV1 BAL in MAGI CCR5+ cells. The class given is functional, organism-based. To be noted: Human immunodeficiency virus 1, BAL.
A short description of data set [6]: Aqueous solubility at pH 6.8. It counts as physicochemical.

Cytochrome P450 3A4, sequence (P08684 whole entry): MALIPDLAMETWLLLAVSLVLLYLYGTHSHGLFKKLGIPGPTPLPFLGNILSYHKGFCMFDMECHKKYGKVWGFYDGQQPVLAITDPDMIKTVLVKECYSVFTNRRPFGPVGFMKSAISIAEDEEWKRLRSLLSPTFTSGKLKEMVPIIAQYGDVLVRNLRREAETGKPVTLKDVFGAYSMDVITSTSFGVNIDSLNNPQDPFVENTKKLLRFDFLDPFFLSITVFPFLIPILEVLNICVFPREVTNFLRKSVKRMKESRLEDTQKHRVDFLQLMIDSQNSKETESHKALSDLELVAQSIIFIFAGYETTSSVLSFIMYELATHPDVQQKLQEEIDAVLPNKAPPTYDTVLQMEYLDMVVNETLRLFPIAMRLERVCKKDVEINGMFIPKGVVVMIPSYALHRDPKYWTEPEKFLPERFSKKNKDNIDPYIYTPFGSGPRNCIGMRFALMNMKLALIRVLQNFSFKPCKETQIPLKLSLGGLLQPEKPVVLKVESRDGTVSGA

Take `CCCCN1C(=O)[C@@H]([C@H](O)C(C)C)NC(=O)C12CCN(Cc1ccc(Oc3ccccc3)cc1)CC2.Cl`: in data set [1], the bioavailability was less than 1%. In addition, the results for the half-inhibitory concentration (IC50) in data set [2] and in data set [3] were 3.5 nM and 33 nM, respectively.
Regarding `CCCCN1C(=O)C(CC2CCCCC2)NC(=O)C12CCN(Cc1ccc(Oc3ccccc3)cc1)CC2.Cl` (stereo not drawn), the half-inhibitory concentration (IC50) on Cytochrome P450 3A4 came out at 9300 nM; in data set [4], 31 nM; in data set [5], 337 nM; in data set [3], 28 nM. The compound also showed a solubility in data set [6] of less than 0.2 µg/mL.
`CCCCN1C(=O)[C@H](CC(C)C)NC(=O)C12CCN(Cc1ccc(Oc3ccccc3)cc1)CC2`: the IC50 in data set [2] came out at 11 nM; in data set [3] it was 84 nM.
Regarding `CCCCN1C(=O)[C@H]([C@H](O)C(C)C)NC(=O)C12CCN(Cc1ccc(Oc3ccccc3)cc1)CC2`, the results for the half-maximal inhibitory concentration (IC50) in data set [2] and in data set [3] were 68 nM and 400 nM, respectively.
The like results for `CCCCN1C(=O)C(CC(C)(C)O)NC(=O)C12CCN(Cc1ccc(Oc3ccccc3)cc1)CC2` (stereo not drawn) were, in that order, 28 nM and 79 nM.
On the same counts, the results for `CCCCN1C(=O)[C@H]([C@@H](O)C(C)C)NC(=O)C12CCN(Cc1ccc(Oc3ccccc3)cc1)CC2` are 53 nM and 150 nM.
In the case of `CCCCN1C(=O)[C@@H]([C@H](O)C2CCCCC2)NC(=O)C12CCN(Cc1ccc(Oc3ccccc3)cc1)CC2.Cl`, the 50% inhibitory concentration (IC50) in data set [4] came out at 0.6 nM; in data set [5], 6 nM. The bioavailability in data set [1] was less than 1%. The compound further displayed a solubility in data set [6] of 2.7 µg/mL.
Consider `CCCCN1C(=O)[C@@H]([C@@H](O)C(C)C)NC(=O)C12CCN(Cc1ccc(Oc3ccccc3)cc1)CC2`, for which the results for the IC50 in data set [2] and in data set [3] were 24 nM and 210 nM, respectively.
In turn, `CCCCN1C(=O)C(CC(C)C)NC(=O)C12CCN(Cc1ccc(Oc3ccccc3)cc1)CC2.Cl` (stereo not drawn) gave a 90% effect concentration (IC90) in data set [4] of 676 nM. The compound also had a bioavailability in data set [1] of 1.3%. Further, the 50% inhibitory concentration (IC50) turned out to be 8.3 nM in data set [2] and 94 nM in data set [3].
On to `CCCCN1C(=O)[C@@H](CC(C)C)NC(=O)C12CCN(Cc1ccc(Oc3ccccc3)cc1)CC2`, for which the IC50 in data set [2] was 29 nM; in data set [3], 130 nM.
